Measured values taken from ChEMBL document CHEMBL2311318, “Lead optimization of a dihydropyrrolopyrimidine inhibitor against phosphoinositide 3-kinase (PI3K) to improve the phenol glucuronic acid conjugation” (Bioorg Med Chem Lett, 2013).

Columns and labels:
[1] = target: Phosphatidylinositol 4,5-bisphosphate 3-kinase catalytic subunit alpha isoform (Homo sapiens, UniProt P42336); assay: Inhibition of PI3Kalpha (unknown origin) using phosphatidylinositol 4,5-bisphosphate as substrate
Summary of the method: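 Recombinant PI3Kα (p110α/p85α) activity was measured with the Adapta Universal Kinase Assay using PIP2:PS lipid substrate.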

[2] = Half life in mouse liver microsomes at 5 uM in presence of UDPGA; assay type: ADME, Microsome
Summary of the method: (§1)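 Human or mouse liver microsomes (1.0 mg protein/ml) were pretreated with 25 µg/ml alamethicin in 50 mM Tris-HCl, pH 7.5, at 4 °C for 30 min to release UGTs. Compound at 5 µM was then incubated with 2 mM UDPGA at 37 °C for 60 min. The reaction was quenched with three volumes of acetonitrile and centrifuged.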

[3] = Half life in human liver microsomes at 1 uM in presence of NADPH; assay type: ADME, Microsome
Summary of the method: (§2)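 Compound at 1 µM was incubated at 37 °C for 30 min with human or mouse liver microsomes (0.5 mg protein/ml) in 50 mM phosphate buffer, pH 7.4, with 1 mM NADPH. The reaction was quenched with three volumes of acetonitrile and centrifuged. Remaining compound in the supernatant was quantified by LC/MS.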

[4] = Half life in mouse liver microsomes at 1 uM in presence of NADPH; assay type: ADME, Microsome; summary of the method: as §2
[5] = Cytotoxicity against human KPL4 cells expressing PI3Kalpha H1047R mutant assessed as growth inhibition after 96 hrs; assay type: functional, cell-based; details: KPL4, 96 h
Summary of the method: (§3)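 KPL-4 breast, HCT116 colon and PC-3 prostate cancer cells were exposed to a range of compound concentrations for 96 h. Growth inhibition was read with Cell Counting Kit-8.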

PC-3 = assay: Cytotoxicity against PTEN-deficient human PC3 cells assessed as growth inhibition after 96 hrs; assay type: functional, cell-based; details: PC-3, 96 h; summary of the method: as §3
HCT-116 = assay: Cytotoxicity against human HCT116 cells expressing PI3Kalpha H1047R mutant assessed as growth inhibition after 96 hrs; assay type: functional, cell-based; details: HCT-116, 96 h; summary of the method: as §3
[6] = Half life in human liver microsomes at 5 uM in presence of UDPGA; assay type: ADME, Microsome; summary of the method: as §1
[7] = AUC in BALB/c nu mouse at 100 mg/kg, po; assay type: ADME, organism-based; design: dose 100 mg/kg, route oral; details: plasma
Summary of the method: (§4)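 Female BALB/c-nu mice, n = 2 per group, dosed iv at 10 mg/kg or po at 100 mg/kg. Heparinized blood drawn at 0.08, 0.25, 2, 4, 7 and 24 h after iv dosing, and at 0.50, 2, 4, 7 and 24 h after po dosing. Plasma stored at -80 °C and assayed by LC–MS/MS. Parameters come from non-compartmental analysis and are the mean of two animals.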

[8] = Antitumor activity against human KPL4 cells expressing PI3Kalpha H1047R mutant xenografted in BALB nu/nu mouse assessed as tumor growth inhibition at 80mg/kg, po qd relative to control; assay type: functional; details: read-out: TGI
Summary of the method: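 KPL-4 cells were injected orthotopically into the mammary fat pad of female BALB-nu/nu mice. Tumors were measured with a gauge twice weekly, with volume = length × width²/2. Once tumors reached about 200 mm³, mice were randomized (n = 5 per group) and treatment began.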

[9] = Apparent oral clearance in BALB/c nu mouse at 100 mg/kg; assay type: ADME, organism-based; design: dose 100 mg/kg, route oral; details: in vivo; summary of the method: as §4
[10] = Half life in BALB/c nu mouse at 100 mg/kg, po; assay type: ADME, organism-based; design: dose 100 mg/kg, route oral; details: in vivo; summary of the method: as §4
[11] = Cmax in BALB/c nu mouse at 100 mg/kg, po; assay type: ADME, organism-based; design: dose 100 mg/kg, route oral; details: in vivo; summary of the method: as §4
[12] = Half life in BALB/c nu mouse at 10 mg/kg, iv; assay type: ADME, organism-based; design: dose 10 mg/kg, route intravenous; details: in vivo; summary of the method: as §4
[13] = AUC in BALB/c nu mouse at 10 mg/kg, iv; assay type: ADME, organism-based; design: dose 10 mg/kg, route intravenous; details: plasma; summary of the method: as §4

Chain of Phosphatidylinositol 4,5-bisphosphate 3-kinase catalytic subunit alpha isoform (P42336 whole entry, canonical isoform): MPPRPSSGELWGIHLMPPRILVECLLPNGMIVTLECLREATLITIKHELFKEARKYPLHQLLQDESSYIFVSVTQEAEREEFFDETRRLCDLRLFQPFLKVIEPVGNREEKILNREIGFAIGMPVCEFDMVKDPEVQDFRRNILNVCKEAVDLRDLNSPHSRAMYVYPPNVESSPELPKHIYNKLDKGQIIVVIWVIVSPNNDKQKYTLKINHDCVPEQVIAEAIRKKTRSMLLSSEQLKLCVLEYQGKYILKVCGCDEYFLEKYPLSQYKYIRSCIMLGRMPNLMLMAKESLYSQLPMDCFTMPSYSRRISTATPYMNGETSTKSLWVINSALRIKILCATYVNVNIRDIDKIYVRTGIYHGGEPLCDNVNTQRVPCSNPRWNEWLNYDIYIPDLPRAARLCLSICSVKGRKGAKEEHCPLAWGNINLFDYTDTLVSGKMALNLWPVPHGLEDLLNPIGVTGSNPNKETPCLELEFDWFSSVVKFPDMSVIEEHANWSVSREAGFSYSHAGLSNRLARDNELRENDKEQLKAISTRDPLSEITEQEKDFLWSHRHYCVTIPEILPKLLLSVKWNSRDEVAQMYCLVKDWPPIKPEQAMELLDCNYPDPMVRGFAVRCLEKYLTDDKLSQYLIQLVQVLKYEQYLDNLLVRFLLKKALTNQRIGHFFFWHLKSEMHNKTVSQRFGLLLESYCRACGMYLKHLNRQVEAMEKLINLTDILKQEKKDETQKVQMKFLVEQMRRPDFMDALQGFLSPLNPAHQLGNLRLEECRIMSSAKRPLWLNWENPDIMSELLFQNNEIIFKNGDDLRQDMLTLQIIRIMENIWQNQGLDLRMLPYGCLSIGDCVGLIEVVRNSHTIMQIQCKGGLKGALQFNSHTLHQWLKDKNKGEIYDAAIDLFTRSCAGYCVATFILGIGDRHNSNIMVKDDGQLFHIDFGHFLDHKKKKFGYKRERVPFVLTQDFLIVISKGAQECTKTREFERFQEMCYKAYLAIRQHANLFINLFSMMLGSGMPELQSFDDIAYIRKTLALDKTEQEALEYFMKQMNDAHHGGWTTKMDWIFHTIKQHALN

Compound	IC50 [1] [nM]	other results
O=C(O)c1cccc(-c2nc(N3CCOCC3)nc3c2CCN3c2ccncc2)c1	> 50000	
c1cc(N2CCc3c(-c4cncnc4)nc(N4CCOCC4)nc32)ccn1	440	
Oc1cccc(-c2nc(N3CCOCC3)nc3c2CCN3c2nccs2)c1	49	
CNC(=O)c1cccc(-c2nc(N3CCOCC3)nc3c2CCN3c2ccncc2)c1	2400	
Oc1cccc(-c2nc(N3CCOCC3)nc3c2CCN3c2ccc3ncccc3c2)c1	> 50000	
Nc1ncc(-c2nc(N3CCOCC3)nc3c2CCN3c2ccncc2)cn1	26	half-life at 5 µM [2]: > 1 h; half-life at 1 µM [3]: 2.12 h; half-life at 1 µM [4]: 0.45 h; IC50 [5]: 29 nM; IC50 (PC-3): 120 nM; IC50 (HCT-116): 91 nM; half-life at 5 µM [6]: > 1 h
c1cc(-c2nc(N3CCOCC3)nc3c2CCN3c2ccncc2)ccn1	22600	
Oc1cccc(-c2nc(N3CCOCC3)nc3c2CCN3c2ccccc2)c1	1220	
CNS(=O)(=O)c1cccc(-c2nc(N3CCOCC3)nc3c2CCN3c2ccncc2)c1	> 50000	
Oc1cccc(-c2nc(N3CCOCC3)nc3c2CCN3c2ccncc2)c1		half-life at 5 µM [2]: 0.102 h; half-life at 1 µM [4]: 0.333 h; IC50 (PC-3): 140 nM; IC50 (HCT-116): 720 nM
c1cc(N2CCc3c(-c4ccc5cn[nH]c5c4)nc(N4CCOCC4)nc32)ccn1	> 50000	
Nc1ncc(-c2nc(N3CCOCC3)nc3c2CCN3c2cccnc2)cn1		half-life at 5 µM [2]: > 1 h; AUC [7]: 19400 ng·h/mL; inhibition in vivo at 80 mg/kg [8]: 166%; CL/F [9]: 86.1 mL/min/kg; half-life [10]: 6.58 h; Cmax [11]: 4190 ng/mL; half-life [12]: 10.3 h; half-life at 1 µM [4]: 1.05 h; AUC [13]: 4690 ng·h/mL; IC50 [5]: 15 nM; IC50 (PC-3): 420 nM; IC50 (HCT-116): 170 nM; half-life at 5 µM [6]: > 1 h
Nc1cccc(-c2nc(N3CCOCC3)nc3c2CCN3c2ccncc2)c1	3700	
Oc1cccc(-c2nc(N3CCOCC3)nc3c2CCN3c2ccnc(O)c2)c1	200	
c1cc(-c2nc(N3CCOCC3)nc3c2CCN3c2ccncc2)c2[nH]ncc2c1	> 50000	
c1cc(-c2nc(N3CCOCC3)nc3c2CCN3c2ccncc2)c2cn[nH]c2c1	> 50000	
c1cc(N2CCc3c(-c4ccc5[nH]ncc5c4)nc(N4CCOCC4)nc32)ccn1	> 50000	
Oc1cccc(-c2nc(N3CCOCC3)nc3c2CCN3c2ccccn2)c1	> 50000	
Cn1ccc(N2CCc3c(-c4cccc(O)c4)nc(N4CCOCC4)nc32)n1	230	
COc1cccc(-c2nc(N3CCOCC3)nc3c2CCN3c2ccncc2)c1	410	
NC(=O)c1cccc(-c2nc(N3CCOCC3)nc3c2CCN3c2ccncc2)c1	19000	
Nc1n[nH]c2cc(-c3nc(N4CCOCC4)nc4c3CCN4c3ccncc3)ccc12	> 50000	
c1cncc(-c2nc(N3CCOCC3)nc3c2CCN3c2ccncc2)c1	1700	
Cc1ccc(-c2nc(N3CCOCC3)nc3c2CCN3c2ccncc2)cc1O	> 50000	
Cc1c(O)cccc1-c1nc(N2CCOCC2)nc2c1CCN2c1ccncc1	> 50000	
Cc1cc(N2CCc3c(-c4cccc(O)c4)nc(N4CCOCC4)nc32)ccn1	170	
